Results taken from ChEMBL document CHEMBL1799960, “Diadenosine 5',5''-(boranated)polyphosphonate analogues as selective nucleotide pyrophosphatase/phosphodiesterase inhibitors” (J Med Chem, 2010).
Calls of active or inactive are those of the source. No cut-off for these calls is given here.

How the values were obtained:
[1] = target: T1, P2Y purinoceptor 11 (Homo sapiens) (UniProt Q96G91); assay: Agonist activity at GFP tagged-human P2Y11 receptor expressed in human 1321N1 cells assessed as elevation in calcium level at 50 uM after 30 mins by fluorescence spectrophotometric analysis; type: functional, cell-based
T1 sequence (whole entry): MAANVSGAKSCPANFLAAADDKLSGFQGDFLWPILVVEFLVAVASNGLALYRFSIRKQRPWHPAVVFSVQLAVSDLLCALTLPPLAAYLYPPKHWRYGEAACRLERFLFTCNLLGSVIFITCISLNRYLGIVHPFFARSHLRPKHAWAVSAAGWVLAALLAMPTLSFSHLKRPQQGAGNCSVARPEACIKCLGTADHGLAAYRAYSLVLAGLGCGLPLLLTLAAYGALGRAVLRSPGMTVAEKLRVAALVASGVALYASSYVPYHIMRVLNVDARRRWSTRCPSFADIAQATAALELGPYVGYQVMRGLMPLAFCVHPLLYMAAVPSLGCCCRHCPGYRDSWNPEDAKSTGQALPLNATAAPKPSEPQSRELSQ

[2] = target: T2, Ectonucleoside triphosphate diphosphohydrolase 3 (Homo sapiens) (UniProt O75355); assay: Activity of human NTPDase3 expressed in COS7 cells assessed as amount of inorganic phosphate released using ATP as the substrate at 100 uM after 15 mins by malachite green reagent method; type: cell-based; details: COS-7
T2 sequence (whole entry): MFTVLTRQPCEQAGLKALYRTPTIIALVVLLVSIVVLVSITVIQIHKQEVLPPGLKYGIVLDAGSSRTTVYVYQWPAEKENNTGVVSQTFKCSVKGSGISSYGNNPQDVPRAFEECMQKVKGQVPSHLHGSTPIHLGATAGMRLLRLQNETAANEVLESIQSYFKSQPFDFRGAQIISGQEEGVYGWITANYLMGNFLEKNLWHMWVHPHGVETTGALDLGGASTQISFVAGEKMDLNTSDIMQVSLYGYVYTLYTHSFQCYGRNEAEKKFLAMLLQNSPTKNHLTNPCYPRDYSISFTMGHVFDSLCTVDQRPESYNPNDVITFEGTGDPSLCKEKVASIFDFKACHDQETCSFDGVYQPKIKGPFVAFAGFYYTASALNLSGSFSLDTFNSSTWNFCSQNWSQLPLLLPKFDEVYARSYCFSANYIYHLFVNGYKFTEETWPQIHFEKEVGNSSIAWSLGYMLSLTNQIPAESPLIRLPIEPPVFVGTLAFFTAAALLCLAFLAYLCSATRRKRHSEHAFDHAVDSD
Outline: (§1)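 Crude membrane-enriched protein extract of transiently transfected COS-7 cells, preincubated 3 min at 37 °C in Tris-Ringer buffer pH 7.3. Reaction started with 100 μM ATP, or with the analogue alone at 100 μM to test it as substrate. Stopped after 15 min with malachite green reagent; released Pi read at 630 nm. Mean ± SD, n = 3.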

[3] = target: T3, Ectonucleoside triphosphate diphosphohydrolase 2 (Homo sapiens) (UniProt Q9Y5L3); assay: Activity of human NTPDase2 expressed in COS7 cells assessed as amount of inorganic phosphate released using ATP as the substrate at 100 uM after 15 mins by malachite green reagent method; type: cell-based; details: COS-7; outline: as §1
T3 sequence (whole entry): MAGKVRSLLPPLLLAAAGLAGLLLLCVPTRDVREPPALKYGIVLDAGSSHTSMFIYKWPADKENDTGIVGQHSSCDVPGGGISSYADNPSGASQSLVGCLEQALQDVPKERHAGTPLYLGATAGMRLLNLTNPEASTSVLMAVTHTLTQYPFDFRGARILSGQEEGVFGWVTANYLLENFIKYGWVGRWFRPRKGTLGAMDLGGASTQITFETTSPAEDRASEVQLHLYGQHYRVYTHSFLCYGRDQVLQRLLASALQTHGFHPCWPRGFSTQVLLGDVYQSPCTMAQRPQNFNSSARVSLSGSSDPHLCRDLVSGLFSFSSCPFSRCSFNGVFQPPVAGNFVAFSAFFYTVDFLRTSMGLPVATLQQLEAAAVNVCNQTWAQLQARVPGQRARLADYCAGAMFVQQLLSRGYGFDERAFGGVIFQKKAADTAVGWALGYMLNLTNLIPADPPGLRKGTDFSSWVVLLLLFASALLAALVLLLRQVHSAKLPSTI

Activity [1]	Activity [2] [%]	Activity [3] [%]	Compound
inactive	1.8	–	Nc1ncnc2c1ncn2[C@H]1C[C@H](O)[C@@H](COP(=O)(O)CP(=O)(O)OP(=O)(O)CP(=O)(O)OC[C@H]2O[C@@H](n3cnc4c(N)ncnc43)C[C@@H]2O)O1
inactive	–	0.2	BP(=O)(OP(=O)(O)CP(=O)(O)OC[C@H]1O[C@@H](n2cnc3c(N)ncnc32)C[C@@H]1O)OP(=O)(O)CP(=O)(O)OC[C@H]1O[C@@H](n2cnc3c(N)ncnc32)C[C@@H]1O
–	5.3	0.1	Nc1ncnc2c1ncn2[C@@H]1O[C@H](COP(=O)(O)CP(=O)(O)OP(=O)(O)CP(=O)(O)OC[C@H]2O[C@@H](n3cnc4c(N)ncnc43)[C@H](O)[C@@H]2O)[C@@H](O)[C@H]1O
